B1: Sulfotransferase 1E1 (Homo sapiens) (protein)
chain: MNSELDYYEKFEEVHGILMYKDFVKYWDNVEAFQARPDDLVIATYPKSGTTWVSEIVYMIYKEGDVEKCKEDVIFNRIPFLECRKENLMNGVKQLDEMNSPRIVKTHLPPELLPASFWEKDCKIIYLCRNAKDVAVSFYYFFLMVAGHPNPGSFPEFVEKFMQGQVPYGSWYKHVKSWWEKGKSPRVLFLFYEDLKEDIRKEVIKLIHFLERKPSEELVDRIIHHTSFQEMKNNPSTNYTTLPDEIMNQKLSPFMRKGITGDWKNHFTVALNEKFDKHYEQQMKESTLKFRTEI
B2: Sulfotransferase 1A1 (Homo sapiens) (protein)
chain: MELIQDTSRPPLEYVKGVPLIKYFAEALGPLQSFQARPDDLLISTYPKSGTTWVSQILDMIYQGGDLEKCHRAPIFMRVPFLEFKAPGIPSGMETLKDTPAPRLLKTHLPLALLPQTLLDQKVKVVYVARNAKDVAVSYYHFYHMAKVHPEPGTWDSFLEKFMVGEVSYGSWYQHVQEWWELSRTHPVLYLFYEDMKENPKREIQKILEFVGRSLPEETVDFVVQHTSFKEMKKNPMTNYTTVPQEFMDHSISPFMRKGMAGDWKTTFTVAQNERFDADYAEKMAGCSLSFRSEL

Key:
[1] = substrate: CN(C)CCOc1ccc(/C(=C(/CCCl)c2ccccc2)c2ccc(O)cc2)cc1; assay: Activity of human SULT1E1 expressed in escherichia coli assessed as enzyme-mediated 4-(4-chloro-1-(4-(2-(dimethylamino)ethoxy)phenyl)-2-phenylbut-1-enyl)phenyl hydrogen sulfate formation after 15 mins by Michaelis-Menten equation in presence of 20 uM PAPS; type: ADME
Outline: (§1)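 Purified E. coli-expressed human enzyme (DEAE-Sepharose, ~80% pure; activity per total protein) incubated with 0.1–30 µM 4-OH-TOR, 20 µM PAPS, 50 mM potassium phosphate pH 6.2, 15 min at 37 °C. Reaction started with enzyme, stopped with acetonitrile:acetic acid (96:4). Sulfate quantified by radio-HPLC. Triplicate runs, corrected with a no-substrate control. Low substrate range chosen to limit substrate inhibition.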

[2] = substrate: CN(C)CCOc1ccc(/C(=C(/CCCl)c2ccccc2)c2ccc(O)cc2)cc1; assay: Activity of human SULT1A1 expressed in escherichia coli assessed as enzyme-mediated 4-(4-chloro-1-(4-(2-(dimethylamino)ethoxy)phenyl)-2-phenylbut-1-enyl)phenyl hydrogen sulfate formation after 15 mins by Michaelis-Menten equation in presence of 20 uM PAPS; type: ADME; outline: as §1

Row | Protein | Km [1] | Vmax [1] | Km [2] | Vmax [2]
1 | B1 | 6.4 µM | 0.0055 µmol/min |  | 
2 | B2 |  |  | 2.6 µM | 0.0085 µmol/min

Source: ChEMBL document CHEMBL3525912, “Sulfation of 4-hydroxy toremifene: individual variability, isoform specificity, and contribution to toremifene pharmacogenomics” (Drug Metab Dispos, 2012)
